Experimental data published in ChEMBL document CHEMBL1124579, “7-Heteroaryl-1,2,3,5-tetrahydroimidazo[2,1-b]quinazolin -2(1H)-one derivatives with cardiac stimulant activity” (J Med Chem, 1989).

Experiments:
Canis familiaris [1] = experiment: Percent increase in dP/dtmax (positive inotropic activity) in anesthetized dog after administration of 250 ug/kg Intravenously; format: functional, Canis lupus familiaris
Method in brief: (§1)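 Anesthetized dog with a catheter-tip transducer passed into the left ventricle via the carotid artery. LV pressure is differentiated to give dP/dtmax, the contractility index. There is 0.75 h equilibration after surgery. The compound is given iv in 0.9% saline (4 mL), 0.5 h after the standard agent (50 μg/kg). The cycle is repeated once control levels return, at least 0.5 h apart. The result is the % increase in dP/dtmax.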

Canis familiaris [2] = experiment: Cardiac contractility (decrease in the QA interval) in conscious dog, 3 hours after oral administration (dose 1 mg/kg); format: functional, Canis lupus familiaris
Method in brief: (§2)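 Conscious dogs; the test substance is given by gavage as a solution. The QA interval is the time from the ECG R wave to the upstroke of the arterial pressure pulse, measured by computer. It is recorded every 0.16 h from 0.5 h before dosing to 4 h after. Each point is the mean of six consecutive sets, each averaged over 8 s. The result is the change from the mean predose value.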

Canis familiaris [3] = experiment: Relative inotropic response (20 micro mg/kg Intravenously) to that of 4-[4-[2-(1,1-dioxo-2-isothiazolidinyl)ethyl]-1-piperidinyl]-6,7-dimethoxyquinazoline (5- ug/kg), in dog; format: functional, Canis lupus familiaris
Method in brief: (§3)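 Anesthetized dog with a left-ventricular catheter introduced via the carotid artery; dP/dtmax is derived from LV pressure. The standard quinazoline (50 μg/kg iv) is given first, then the test compound iv in saline 0.5 h later, in the same dog. Relative potency = (% increase in dP/dtmax to drug ÷ % increase to standard) × (dose standard ÷ dose drug).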

Canis familiaris [4] = experiment: Percent increase in dP/dtmax (positive inotropic activity) in anesthetized dog after administration of 20 ug/kg Intravenously; format: functional, Canis lupus familiaris; method in brief: as §1
Canis familiaris [5] = experiment: Cardiac contractility (decrease in the QA interval) in conscious dog 1 hour after oral administration (dose 1 mg/kg); format: functional, Canis lupus familiaris; method in brief: as §2
[6] = Dissociation constant was determined; format: physicochemical
Canis familiaris [7] = experiment: Relative inotropic response (250 ug/kg Intravenously) to that of 4-[4-[2-(1,1-dioxo-2-isothiazolidinyl)ethyl]-1-piperidinyl]-6,7-dimethoxyquinazoline (5- ug/kg), in dog; format: functional, Canis lupus familiaris; method in brief: as §3
Canis familiaris [8] = experiment: Percent increase in dP/dtmax (positive inotropic activity) in anesthetized dog after administration of 10 micro mg/kg Intravenously; format: functional, Canis lupus familiaris; method in brief: as §1
Canis familiaris [9] = experiment: Relative inotropic response (10 ug/kg Intravenously) to that of 4-[4-[2-(1,1-dioxo-2-isothiazolidinyl)ethyl]-1-piperidinyl]-6,7-dimethoxyquinazoline (5- ug/kg), in dog; format: functional, Canis lupus familiaris; method in brief: as §3
Canis familiaris [10] = experiment: Cardiac contractility (decrease in the QA interval) in conscious dog, 3 hours after oral administration (dose 0.125 mg/kg); format: functional, Canis lupus familiaris; method in brief: as §2
Canis familiaris [11] = experiment: Cardiac contractility (decrease in the QA interval) in conscious dog 1 hour after oral administration (dose 0.125 mg/kg); format: functional, Canis lupus familiaris; method in brief: as §2
Canis familiaris [12] = experiment: Percent increase in dP/dtmax (positive inotropic activity) in anesthetized dog after administration of 50 ug/kg Intravenously; format: functional, Canis lupus familiaris; method in brief: as §1
Canis familiaris [13] = experiment: Relative inotropic response (50 micro mg/kg Intravenously) to that of 4-[4-[2-(1,1-dioxo-2-isothiazolidinyl)ethyl]-1-piperidinyl]-6,7-dimethoxyquinazoline (5- ug/kg), in dog; format: functional, Canis lupus familiaris; method in brief: as §3
Canis familiaris [14] = experiment: Relative inotropic response (2 ug/kg Intravenously) to that of 4-[4-[2-(1,1-dioxo-2-isothiazolidinyl)ethyl]-1-piperidinyl]-6,7-dimethoxyquinazoline (5- ug/kg), in dog; format: functional, Canis lupus familiaris; method in brief: as §3
Canis familiaris [15] = experiment: Percent increase in dP/dtmax of positive inotropic activity in conscious dog after administration of 25 ug/kg orally
Canis familiaris [16] = experiment: Cardiac contractility (decrease in the QA interval) in conscious dog 1 hour after oral administration (dose 0.1 mg/kg); format: functional, Canis lupus familiaris; method in brief: as §2
Canis familiaris [17] = experiment: Percent increase in dP/dtmax (positive inotropic activity) in anesthetized dog after administration of 2 micro mg/kg Intravenously; format: functional, Canis lupus familiaris; method in brief: as §1
Canis familiaris [18] = experiment: Cardiac contractility (decrease in the QA interval) in conscious dog, 3 hours after oral administration (dose 0.1 mg/kg); format: functional, Canis lupus familiaris; method in brief: as §2
Canis familiaris [19] = experiment: Percent increase in dP/dtmax of positive inotropic activity in conscious dog after administration of 100 ug/kg orally
Canis familiaris [20] = experiment: Cardiac contractility (decrease in the QA interval) in conscious dog 1 hour after oral administration (dose 0.25 mg/kg); format: functional, Canis lupus familiaris; method in brief: as §2
Canis familiaris [21] = experiment: Cardiac contractility (decrease in the QA interval) in conscious dog, 3 hours after oral administration (dose 0.25 mg/kg); format: functional, Canis lupus familiaris; method in brief: as §2
Canis familiaris [22] = experiment: Percent increase in dP/dtmax (positive inotropic activity) in anesthetized dog after administration of 25 ug/kg Intravenously; format: functional, Canis lupus familiaris; method in brief: as §1
Canis familiaris [23] = experiment: Relative inotropic response (25 ug/kg Intravenously) to that of 4-[4-[2-(1,1-dioxo-2-isothiazolidinyl)ethyl]-1-piperidinyl]-6,7-dimethoxyquinazoline ([…]), in dog; format: functional, Canis lupus familiaris; method in brief: as §3
Canis familiaris [24] = experiment: Relative inotropic response (50 ug/kg Intravenously) to that of 4-[4-[2-(1,1-dioxo-2-isothiazolidinyl)ethyl]-1-piperidinyl]-6,7-dimethoxyquinazoline […], in dog; format: functional, Canis lupus familiaris; method in brief: as §3
Canis familiaris [25] = experiment: Relative inotropic response (50 umg/kg Intravenously) to that of 4-[4-[2-(1,1-dioxo-2-isothiazolidinyl)ethyl]-1-piperidinyl]-6,7-dimethoxyquinazoline […], in dog; format: functional, Canis lupus familiaris; method in brief: as §3

Compound: Cc1cn(-c2cc(C)c3c(c2)CN2C(=N3)NC(=O)C2(C)C)c(C)n1
- Increase in dP/dtmax (Canis familiaris [1]): 20%

Compound: Cc1cn(-c2ccc3c(c2)CN2CC(=O)NC2=N3)c(C)n1
- Decrease in the QA interval (Canis familiaris [2]): 10 ms
- Relative inotropic potency (Canis familiaris [3]): 1.9
- Increase in dP/dtmax (Canis familiaris [4]): 30%
- Decrease in the QA interval (Canis familiaris [5]): 6 ms

Compound: O=C1CN2Cc3ccccc3N=C2N1
- pKa [6]: 10.9
- Relative inotropic potency (Canis familiaris [7]): 0.1
- Increase in dP/dtmax (Canis familiaris [1]): 24%

Compound: Cc1ccc(-c2cc(C)c3c(c2)CN2CC(=O)NC2=N3)c(C)n1
- Increase in dP/dtmax (Canis familiaris [8]): 30%
- Relative inotropic potency (Canis familiaris [9]): 2.7
- Decrease in the QA interval (Canis familiaris [10]): 15 ms
- Decrease in the QA interval (Canis familiaris [11]): 15 ms

Compound: Cc1cc(-n2cncn2)cc2c1NC1=NC(=O)CN1C2
- Increase in dP/dtmax (Canis familiaris [12]): 76%
- Relative inotropic potency (Canis familiaris [13]): 3.2
- Decrease in the QA interval (Canis familiaris [10]): 12 ms
- Decrease in the QA interval (Canis familiaris [11]): 8 ms

Compound: Cc1cn(-c2cc(C)c3[nH]c(=O)ccc3c2)c(C)n1 [NANTERINONE]
- pKa [6]: 11.2

Compound: Cc1cn(-c2cc(C)c3c(c2)CN2CC(=O)NC2=N3)c(C)n1
- Relative inotropic potency (Canis familiaris [14]): 7.8
- Increase in dP/dtmax (Canis familiaris [15]): 20%
- Decrease in the QA interval (Canis familiaris [16]): 5 ms
- Increase in dP/dtmax (Canis familiaris [17]): 23%
- Decrease in the QA interval (Canis familiaris [18]): 15 ms
- Increase in dP/dtmax (Canis familiaris [19]): 50%

Compound: Cc1[nH]c(=O)c(C#N)cc1-c1ccncc1 [MILRINONE]
- Decrease in the QA interval (Canis familiaris [20]): 13 ms
- Decrease in the QA interval (Canis familiaris [21]): 7 ms
- Increase in dP/dtmax (Canis familiaris [22]): 46%
- Relative potency (Canis familiaris [23]): 1.6

Compound: Cc1ccc(-c2ccc3c(c2)CN2CC(=O)NC2=N3)c(C)n1
- Decrease in the QA interval (Canis familiaris [2]): 15 ms
- Increase in dP/dtmax (Canis familiaris [12]): 29%
- Relative potency (Canis familiaris [24]): 1.3
- Decrease in the QA interval (Canis familiaris [5]): 14 ms

Compound: Cc1cc(-n2cnnc2)cc2c1NC1=NC(=O)CN1C2
- Increase in dP/dtmax (Canis familiaris [12]): 24%
- Relative potency (Canis familiaris [24]): 0.5

Compound: Cc1ccc(-c2ccc3c(c2)C(C)N2CC(=O)N=C2N3)c(C)n1 (configuration not stated)
- Increase in dP/dtmax (Canis familiaris [12]): 50%
- Relative inotropic potency (Canis familiaris [13]): 1.6
- Decrease in the QA interval (Canis familiaris [10]): 9 ms
- Decrease in the QA interval (Canis familiaris [11]): 13 ms

Compound: CC1CC(O)=NN=C1c1ccc(-n2ccnc2)cc1.Cl (configuration not stated)
- Increase in dP/dtmax (Canis familiaris [12]): 100%
- Relative potency (Canis familiaris [25]): 1.6

Compound: O=C1CN2Cc3cc(-n4cncn4)ccc3N=C2N1
- Increase in dP/dtmax (Canis familiaris [12]): 63%
- Relative inotropic potency (Canis familiaris [13]): 1.7

Compound: C[C@@H]1C(=O)NC2=Nc3cccc(Cl)c3CN21 [QUAZINONE]
- Relative inotropic potency (Canis familiaris [7]): 0.3
- Increase in dP/dtmax (Canis familiaris [1]): 66%

Compound: Cc1cn(-c2cc(C)c3c(c2)CN2C(=N3)NC(=O)C2C)c(C)n1 (configuration not stated)
- Decrease in the QA interval (Canis familiaris [2]): 15 ms
- Increase in dP/dtmax (Canis familiaris [8]): 12%
- Relative inotropic potency (Canis familiaris [9]): 0.9
- Decrease in the QA interval (Canis familiaris [5]): 9 ms
